The structures appear in SMILES notation.

Experimental findings from PMC9942872 (Proceedings of the National Academy of Sciences of the …, 2023) are described below.

The test concerns the target T1, NaLdpA (Novosphingobium aromaticivorans, UniProt Q2G4I2).
T1 sequence (Q2G4I2 1-243): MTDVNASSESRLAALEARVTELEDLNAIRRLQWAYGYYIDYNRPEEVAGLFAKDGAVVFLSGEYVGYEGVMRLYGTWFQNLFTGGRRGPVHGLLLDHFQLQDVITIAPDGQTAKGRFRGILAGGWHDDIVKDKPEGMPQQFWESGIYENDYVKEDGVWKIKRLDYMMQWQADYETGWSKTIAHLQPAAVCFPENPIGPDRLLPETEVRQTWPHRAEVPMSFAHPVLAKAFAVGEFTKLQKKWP
The experiment in a line: spectrophotometric lignostilbene production, product inhibition. The format is biochemical. The method, boiled down: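 Recombinant polyHis-tagged enzyme expressed in E. coli, purified by chromatography and stored at −80 °C. Reactions were run in air-saturated MOPS (I = 0.1 M), pH 7.0, at 25 °C. Erythro-DGPD substrate concentration was varied, with lignostilbene added at 0, 1, 2, 4 or 10 μM.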

For orientation: Ki means a measure of affinity in units of concentration, obtained from inhibition or displacement. Molecule `COc1cc(/C=C/c2ccc(O)c(OC)c2)ccc1O` [lignostilbene] returned a Ki of 330 ± 30 nM.
